Source: ChEMBL document CHEMBL1123059, “2-(beta-Arylethylamino)- and 4-(beta-arylethylamino)quinazolines as phosphodiesterase inhibitors” (J Med Chem, 1985)

Legend:
[1] = target: cAMP phosphodiesterase (Bos taurus); test: Inhibition of bovine heart cAMP-phosphodiesterase
[2] = test system: cAMP phosphodiesterase (Bos taurus); test: Ratio of Ki/Km for inhibition of bovine heart cAMP-phosphodiesterase
Cavia porcellus [3] = organism: Cavia porcellus; test: Percentage relaxation of guinea pig tracheal preparation relative to papaverine at 84 uM; assay type: functional, Trachea
Procedure, shortened: (§1)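 Spiral trachea strips from female Hartley guinea pigs (300-500 g) were held in Krebs-Henseleit at 37 °C under 95% O2/5% CO2. Cumulative doses of the hydrochloride salt were given, then papaverine 10 μg/mL as the supramaximal reference. Relaxation at the stated concentration is given as % of papaverine maximum, with vehicle-corrected controls.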

Cavia porcellus [4] = organism: Cavia porcellus; test: Relaxation in guinea pig tracheal preparation relative to papaverine; assay type: functional; details: Trachea, read-out: ED50 (the source's name)
Cavia porcellus [5] = organism: Cavia porcellus; test: Percentage relaxation of guinea pig tracheal preparation relative to papaverine at 70 uM; assay type: functional, Trachea
Procedure, shortened: as §1

[6] = target: cAMP phosphodiesterase (Bos taurus); test: Inhibition of bovine heart cAMP-phosphodiesterase; remark: listed apart in the source
Cavia porcellus [7] = organism: Cavia porcellus; test: Relaxation in guinea pig tracheal preparation relative to papaverine, range 52.5-75.9; assay type: functional; details: Trachea, read-out: ED50 (the source's name)
Cavia porcellus [8] = organism: Cavia porcellus; test: Relaxation in guinea pig tracheal preparation relative to papaverine, range 162-589; assay type: functional; details: Trachea, read-out: ED50 (the source's name)
Cavia porcellus [9] = organism: Cavia porcellus; test: Percentage relaxation of guinea pig tracheal preparation relative to papaverine at 98 uM; assay type: functional, Trachea
Procedure, shortened: as §1

Cavia porcellus [10] = organism: Cavia porcellus; test: Percentage relaxation of guinea pig tracheal preparation relative to papaverine at 42 uM; assay type: functional, Trachea
Procedure, shortened: as §1

Cavia porcellus [11] = organism: Cavia porcellus; test: Relaxation in guinea pig tracheal preparation relative to papaverine, range 63.1-79.4; assay type: functional; details: Trachea, read-out: ED50 (the source's name)
Cavia porcellus [12] = organism: Cavia porcellus; test: Percentage relaxation of guinea pig tracheal preparation relative to papaverine at 20 uM; assay type: functional, Trachea
Procedure, shortened: as §1

Cavia porcellus [13] = organism: Cavia porcellus; test: Relaxation in guinea pig tracheal preparation relative to papaverine, range 33.1-91.2; assay type: functional; details: Trachea, read-out: ED50 (the source's name)

| IC50 [1] | Ratio [2] | IC50 [6] | Compound | other results |
| --- | --- | --- | --- | --- |
| 295 µM | 1.15 |  | CCN(CC)c1nc(NCC(O)c2cccc(O)c2)nc2cc(OC)c(OC)cc12 (stereo not drawn) | Max relaxation (Cavia porcellus [3]): 11.5% |
| 432 µM | 0.43 |  | CCN(CC)c1nc(NCC(O)c2cc(O)cc(O)c2)nc2cc(OC)c(OC)cc12.Cl (stereo not drawn) | EC50 (Cavia porcellus [4]): 26.9 µM |
| 16 µM | 0.107 |  | CCN(CC)c1nc(NCCc2ccccc2)c2cc(OC)c(OC)cc2n1 | Max relaxation (Cavia porcellus [5]): 29% |
|  | 0.81 | 428 µM | CCN(CC)c1nc(NCC(O)c2ccc(O)c(CO)c2)c2cc(OC)c(OC)cc2n1.Cl (stereo not drawn) | EC50 (Cavia porcellus [7]): 63.1 µM |
|  | 0.054 | 87 µM | CCN(CC)c1nc(NCCc2ccccc2)nc2cc(OC)c(OC)cc12 | EC50 (Cavia porcellus [8]): 234 µM |
|  | 0.64 | 350 µM | CCN(CC)c1nc(NCC(O)c2ccccc2)c2cc(OC)c(OC)cc2n1 (stereo not drawn) | Max relaxation (Cavia porcellus [9]): 46% |
| 339 µM | 0.69 |  | CCN(CC)c1nc(NCC(O)c2ccc(O)c(CO)c2)nc2cc(OC)c(OC)cc12.Cl (stereo not drawn) | Max relaxation (Cavia porcellus [10]): 36% |
|  |  |  | Cn1c(=O)c2nc[nH]c2n(C)c1=O [THEOPHYLLINE] | EC50 (Cavia porcellus [11]): 70.8 µM |
|  | 0.73 | 610 µM | CCN(CC)c1nc(NCC(O)c2cccc(O)c2)c2cc(OC)c(OC)cc2n1.Cl (stereo not drawn) | Max relaxation (Cavia porcellus [12]): 28% |
| 328 µM | 1.88 |  | CCN(CC)c1nc(NCC(O)c2ccccc2)nc2cc(OC)c(OC)cc12 (stereo not drawn) | EC50 (Cavia porcellus [13]): 49 µM |
